High-throughput results deposited in PubChem BioAssay by several laboratories.
In the library only some 1.6% were active in any assay of this set; here they are far more common.
NR2E3 ag-1: agonists of human nuclear receptor NR2E3 | Q9Y5X4 | inhibition of corepressor binding, % at 4.78 µM | 0.12% of 320,000 active | GST-NR2E3/biotin-RetCOR TR-FRET, 1536-well;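 active = percent inhibition above the cutoff of mean plus 3 SD of all tested compounds, set per screening campaign, cut at about 20% in these data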;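 note: 0% = DMSO wells and 100% = biotin wells as full block of FRET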
Target sequence (Q9Y5X4 whole entry, looked up): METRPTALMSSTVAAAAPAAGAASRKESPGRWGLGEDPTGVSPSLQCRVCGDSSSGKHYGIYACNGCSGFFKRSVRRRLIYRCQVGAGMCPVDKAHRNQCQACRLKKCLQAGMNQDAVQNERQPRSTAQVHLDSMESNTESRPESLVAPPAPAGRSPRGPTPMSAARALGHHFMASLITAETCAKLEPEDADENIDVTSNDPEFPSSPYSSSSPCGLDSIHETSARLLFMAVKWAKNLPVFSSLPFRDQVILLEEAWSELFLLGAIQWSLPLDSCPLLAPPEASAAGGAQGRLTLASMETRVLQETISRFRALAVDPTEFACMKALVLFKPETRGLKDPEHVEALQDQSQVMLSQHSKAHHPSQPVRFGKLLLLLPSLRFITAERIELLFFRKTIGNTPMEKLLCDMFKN
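System: GST-tagged NR2E3 plus biotinylated RetCOR corepressor; Amount: 1.35 nM GST-tagged NR2E3 final; Dosing: single nominal compound dose of 4.8 µM; Schedule: 5 h incubation at 4 °C; Technique: TR-FRET with europium anti-GST and streptavidin-D2, 340 nm excitation; Controls: biotin wells as high control, 0.6% DMSO wells as low control.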
NR2E3 ag-2: activates human NR2E3 receptor. Q9Y5X4. CHO-S Gal4-NCOR/VP16-NR2E3 two-hybrid, luciferase. inhibition of corepressor binding, % at 3.98 µM. 0.35% of 360,000 active. AID 602229;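 active = inhibition above the mean of all tested compounds plus 3 SD, cut at about 70% in these data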;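 note: 0% = DMSO with NR2E3 transfected cells and 100% = cells lacking NR2E3 construct; higher means lower luciferase signal from less NR2E3 corepressor binding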
PG9 binder: PG9 antibody binding by small molecule; AID 624416; 0.43% of 360,000 active; TR-FRET gp120-PG9 antibody binding; inhibition, % at 6.7 µM; in the data active = inhibition above about 8.5%
Rev-erbA mod: modulates human Rev-erb alpha binding to DNA. P20393. Rev-erbα–FITC-DNA binding, fluorescence polarization, 90 min. activity, % at 10 µM. 0.79% of 370,000 active. AID 1259318;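 active = activity above about 14%, limit read from the data; passing the limit was not always enough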;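 note: 0% = DMSO wells with 35 nM protein and 100% = DMSO wells with 750 nM protein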
VLA-4 inh: inhibition in a human VLA-4 binding assay; inhibition, % (about 7 µM as worked out from the volumes in the protocol); VLA-4 expressing cells, ligand binding flow cytometry; P13612; 0.2% of 330,000 active; in the data active = inhibition above about 50%
NR1D1 mod conf: confirmation of modulators of human Rev-erb alpha DNA binding; Rev-erb alpha FITC-DNA binding, fluorescence polarization, 90 min; AID 1259319; 61% of 3,000 active; activation, % at 25 µM; shares compounds with Rev-erbA mod;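 active = activation at or above a set limit, or at least 3 SD above the negative control mean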;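 note: 0% = 35 nM protein with DMSO and 100% = 750 nM protein high control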
RORg counter: RORgamma DNA-binding activity, dose-response counter-screen; shares compounds with Rev-erbA mod; purified RORgamma protein-FITC-DNA binding, fluorescence polarization; 8% of 910 active; AID 1259320; IC50, µM;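 active = Compounds whose fitted half-maximal concentration for disrupting protein-DNA binding is below 10 micromolar; the record names Rev-erb in its text, so the target is in doubt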
Active calls of the source: *; i = inactive; nt = no result given.

SMILES | NR2E3 ag-1 | NR2E3 ag-2 | PG9 binder | Rev-erbA mod | VLA-4 inh | NR1D1 mod conf | others
Cc1ccccc1C(=O)NN(C)c1nc2ccccc2nc1C(F)(F)F | -0.7 | -27.5 | -0.5 | 36.1* | 13.3 | 30.6*
CC(C)CC(=O)N1CCC(C(=O)NCC2COc3ccccc3O2)CC1 (stereo not drawn) | nt | nt | nt | -3.0 | nt | nt
Brc1ccc(-c2nc3ccc(Br)cn3c2Cc2ccccc2)cc1 | nt | -86.3 | 7.0 | 26.0* | nt | 15.7*
Brc1ccc2nc(-c3ccc(CN4CCC(c5nc6ccccc6[nH]5)CC4)cc3)c(-c3ccccc3)nc2c1 | nt | nt | -1.3 | 16.5* | nt | 12.2*
O=C(NCc1ccc2c(c1)OCO2)C1CCC(CNS(=O)(=O)c2cccc3nsnc23)CC1 (stereo not drawn) | 3.4 | -3.9 | 1.4 | 33.8* | -14.8 | 28.1* | RORg counter=>40
CN(C)c1oc(-c2ccc(Cl)cc2)nc1S(=O)(=O)c1ccccc1 | 6.8 | -0.1 | -2.6 | 1.2 | 6.3 | nt
COc1ccc(CCN(C)c2ccc(S(=O)(=O)N3CCCC3)cc2[N+](=O)[O-])cc1OC | -1.0 | 0.0 | -0.6 | 4.3 | nt | nt
O=C(NC1CCCCCC1)c1cc2ccccc2oc1=O | 3.0 | 3.8 | -3.3 | -0.2 | 1.4 | nt
CCOC(=O)c1cccc(NC(=O)c2ccc(NC(=O)C3CCCO3)cc2)c1 (stereo not drawn) | 3.9 | -12.9 | -0.2 | 4.3 | 2.2 | nt
O=C(NNc1c2ccccc2nc2ccccc12)c1cccc(O)c1 | -3.2 | -9.1 | -12.4 | 19.8* | -2.6 | 15.9
C#CCN1CC(N(C)CCOC(=O)c2cccs2)CS1(=O)=O (stereo not drawn) | nt | nt | nt | 3.0 | nt | nt
O=[N+]([O-])c1ccc(N(c2ccccc2)c2ccccc2)cc1 | 2.8 | 2.7 | 6.4 | 44.4* | 11.9 | 35.3* | RORg counter=>40
CC(C)NC(=O)c1csc([C@@H]2O[C@H](CO)[C@H](O)[C@H](O)[C@H]2O)n1 | nt | -10.1 | 1.4 | 5.3 | nt | nt
FC(F)(F)c1ccccc1NC(=S)OCCN1CCCC12CCC(c1ccccc1)CC2 (stereo not drawn) | nt | nt | nt | -4.4 | nt | nt
CN[C@H]1C[C@H]2c3cc(-c4ccc5c(c4)OCO5)ccc3CCN2C[C@H]1[C@H](C)O | nt | nt | nt | -4.1 | nt | nt
Fc1ccc(-c2nc3ccc(Br)cn3c2Cc2ccccc2)cc1 | nt | -4.2 | 3.1 | 19.7* | nt | 12.8*
O=S(=O)(c1ccccc1)c1nnn2c1nc(NC1CCN(Cc3ccccc3)CC1)c1ccccc12 | 1.2 | -28.3 | -2.5 | 47.5* | -13.7 | 16.2
COc1ccc(C(=O)Nc2nc(C)c(C)s2)cc1OC | 1.7 | -99.3 | -1.0 | -2.5 | 15.6 | nt
S=C(NCc1ccccc1)N1CCCCC1 | 0.8 | 20.9 | 1.0 | -8.2 | -3.0 | nt
CCOC(=O)N1CCC(n2c(SCC(=O)c3ccccc3)nc3ccsc3c2=O)CC1 | -0.7 | 5.3 | -2.2 | 36.8* | 2.2 | 55.4* | RORg counter=i
COc1ccc(S(=O)(=O)N2CCCC2)cc1C(C)C | 0.6 | -9.8 | -2.3 | 1.4 | 3.3 | nt
CC(C)C[C@H](NC1(C(=O)NC2CCCCC2)CCCCC1)C(=O)NCCc1c[nH]c2ccccc12 | nt | nt | nt | 4.7 | nt | nt
CN(C)c1ccc(C=C2C=C(c3ccccc3)OC2=O)cc1 | nt | -18.9 | -2.4 | 31.9* | nt | 0.5
CC(C)CN1C(=O)[C@@]2(CC(=O)N(C)C2c2ccccc2)c2cc(-n3cc(CCc4ccccc4)nn3)ccc21 (stereo partly drawn) | nt | nt | nt | -1.8 | nt | nt
COC(=O)c1ccc2nc(-c3ccc(F)cc3)c(Cc3ccccc3C(F)(F)F)n2c1 | nt | -2.9 | 0.1 | 20.7* | nt | -4.9
SMILES | NR2E3 ag-1 | NR2E3 ag-2 | PG9 binder | Rev-erbA mod | VLA-4 inh | NR1D1 mod conf | others
Cc1ccc2[nH]c(=O)c(CN(C)C(=O)c3cccs3)cc2c1 | 1.2 | -14.5 | -2.0 | 4.6 | -6.3 | nt
O=C(OCCN1C(=O)c2ccccc2C1=O)c1ccc(S(=O)(=O)N2CCCCCC2)cc1 | -1.8 | -14.4 | 0.5 | 3.1 | 27.1 | nt
CCOC(=O)N1CCN(C(=O)c2ccc3c(=O)n(Cc4ccc(Cl)cc4)c(=S)[nH]c3c2)CC1 | -8.4 | -24.1 | 1.2 | 4.9 | -4.0 | nt
CCCN1C(=O)/C(=C\C=C2\N(CC)c3ccccc3C2(C)C)SC1=S | nt | 2.2 | -0.1 | 61.7* | nt | 2.2
CCOC(=O)CNC(=O)c1ccccc1 | 2.3 | 5.3 | -0.3 | 5.3 | 5.1 | nt
COc1cc2c3nnc(-c4ccccc4)c-3cn(Cc3ccc(F)cc3)c2cc1OC | -0.3 | 9.2 | 0.1 | 23.0* | -1.6 | 0.1
CCOC(=O)c1cnc2cc(-c3ccc(Cl)cc3)nn2c1N | 4.7 | -30.3 | 0.7 | 19.9* | -17.9 | -0.4
O=S(=O)(c1ccccc1)c1nnn2c1nc(NC1CCN(Cc3ccccc3)CC1)c1cc(Cl)ccc12 | 2.4 | -19.2 | -1.0 | 24.5* | 20.5 | -0.1
C[C@H]1COc2cc(N3CCCC3)ccc2S(=O)(=O)N1 | nt | nt | -1.2 | -3.8 | nt | nt
CC(=O)c1sc(NC(=O)c2ccccc2F)nc1-c1ccccc1 | 8.7 | -110.9 | 1.8 | 17.0* | -1.1 | 11.0
Cc1ccc(C(=O)CSc2ncnc3sc4c(c23)CCCC4)cc1 | -0.4 | -21.6 | -1.3 | 34.3* | 10.2 | 18.4*
CCCOc1ccc(/C(CC)=N/NC(=O)C2(C)CC2(Br)Br)cc1 (stereo not drawn) | 0.7 | -35.2 | -0.9 | 34.1* | -1.7 | 47.1* | RORg counter=>40
COc1ccc(S[C@]2(C(=O)N3CCCC3)CC(=O)N(C(=O)/C=C/c3ccccc3)[C@@H]2c2ccc(OC)cc2)cc1 | nt | nt | nt | 4.7 | nt | nt
O=C(c1ccc(OC2CCN(Cc3ccccc3O)CC2)cc1)N1CCCCC1 | 1.1 | 2.1 | -2.5 | 36.1* | 13.1 | 1.6
Clc1ccccc1Sc1cnc2ccccc2n1 | 11.6 | -0.3 | 5.4 | 10.8 | -1.0 | nt
COc1ccc(CCNS(=O)(=O)c2ccc(N3CCCC3=O)cc2)cc1 | 1.7 | 25.2 | 0.7 | -5.0 | 41.8 | nt
COc1ccc(-c2ccc3sc4ccccc4c(=O)c3c2)cn1 | 1.8 | -131.0 | -0.3 | 58.0* | 19.4 | 61.1* | RORg counter=>40
Brc1cc2c(cc1-c1nc3ccccc3s1)OCO2 | -2.1 | -13.2 | 1.7 | 27.5* | 4.7 | 13.0
Nc1nc2c(C(=O)N3CCCC3)nnn2c2ccccc12 | nt | nt | 2.4 | -7.2 | nt | nt
COC(=O)c1ccc(NC(=O)c2cn(-c3ccccc3)nc2-c2ccncc2)cc1 | 1.6 | -1.8 | 8.4 | 289.1* | 17.1 | 253.5* | RORg counter=>40
O=S(=O)(c1ccc(Cl)cc1)N1CCN(c2nc(-c3cccs3)nc3ccccc23)CC1 | nt | -5.5 | -2.3 | 29.4* | nt | 14.5
Clc1ccc(-c2nc3ccc(Br)cn3c2Cc2ccccc2)cc1 | nt | -4.6 | 7.2 | 23.3* | nt | 19.7*
COc1cc(C(=O)NCc2cccnc2)ccc1OCC(=O)Nc1cccc(C(F)(F)F)c1 | 4.9 | 8.5 | 0.0 | 18.3* | 17.5 | 7.1
